Assay outcomes from PubChem.
Shown are actives, neighbours in structure and some others; about 2.6% of the full set was active somewhere.
Apaf1 inhib = inhibitors of human Apaf-1 apoptosome, primary screen, biochemical, DEVD-Rh110 fluorescence, uHTS; Apoptotic protease-activating factor 1 (Homo sapiens), O14727; reconstituted apoptosome caspase-3 activity; inhibition, % at 20 µM; 330,000 compounds, 0.71% hits; active = inhibition of at least 40% at 20 µM;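 note: plate controls were DMSO wells for no effect and DEVD-CHO caspase inhibitor wells for full effect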
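Assay system – apoptosome proteins · Medium – Hepes buffer, pH 7.5 · Also added – cytochrome c with DEVD-Rh110 · Timing – 30 min compound preincubation, 50 min activation, room temperature · Detection – Rh110 fluorescence, excitation 480 nm, emission 540 nm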
PRMT1 FP inh = PRMT1 methyltransferase inhibitors, primary screen, biochemical, fluorescence polarization; Protein arginine N-methyltransferase 1 (Homo sapiens), Q99873; recombinant PRMT1, activity-based probe fluorescence polarization; inhibition, % at 2.79 µM; 370,000 compounds, 1.3% hits;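 active = inhibition above about 21% made by adding two undisclosed values, limit read from the data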
Target sequence (Q99873 whole entry, looked up): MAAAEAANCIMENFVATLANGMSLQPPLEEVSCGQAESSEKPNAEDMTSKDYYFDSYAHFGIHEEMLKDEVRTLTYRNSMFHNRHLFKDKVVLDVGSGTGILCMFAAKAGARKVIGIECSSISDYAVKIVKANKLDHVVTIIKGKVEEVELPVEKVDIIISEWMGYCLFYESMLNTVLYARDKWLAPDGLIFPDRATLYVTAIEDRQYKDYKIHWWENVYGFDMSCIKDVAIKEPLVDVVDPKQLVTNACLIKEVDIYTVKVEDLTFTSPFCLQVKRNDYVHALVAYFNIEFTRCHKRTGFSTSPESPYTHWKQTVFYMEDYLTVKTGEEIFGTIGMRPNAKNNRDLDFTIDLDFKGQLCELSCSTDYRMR
TDP2 inh = human TDP2 enzyme inhibitors, primary screen, biochemical, epi absorbance, recombinant enzyme; Tyrosyl-DNA phosphodiesterase 2 (Homo sapiens), O95551; T5PNP hydrolysis, p-nitrophenol absorbance 415 nm; inhibition, % at 12.8 µM; 370,000 compounds, 0.34% hits; AID 720702, 2013;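 active = inhibition above the mean of all tested compounds plus 3 SD, set per campaign, cut at about 25% in these data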;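 note: 0% = DMSO with enzyme and 100% = buffer with substrate but no TDP2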
Target sequence (O95551 whole entry, looked up): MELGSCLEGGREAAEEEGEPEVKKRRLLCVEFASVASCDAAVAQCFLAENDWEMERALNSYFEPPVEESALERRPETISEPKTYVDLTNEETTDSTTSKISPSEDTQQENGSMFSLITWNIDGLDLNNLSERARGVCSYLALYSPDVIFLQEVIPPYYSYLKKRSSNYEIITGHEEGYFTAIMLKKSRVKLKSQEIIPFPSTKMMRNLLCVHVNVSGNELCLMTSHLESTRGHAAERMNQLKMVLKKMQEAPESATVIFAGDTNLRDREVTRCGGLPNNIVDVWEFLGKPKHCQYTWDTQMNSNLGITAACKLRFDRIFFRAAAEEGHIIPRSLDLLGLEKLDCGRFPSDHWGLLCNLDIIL
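System – recombinant human TDP2 · Quantity – TDP2 enzyme at 120 nM final · Doses – single concentration, 12.8 µM nominal, with 1% DMSO · Incubation – 2 h at 37 °C · Measured by – epi absorbance of p-nitrophenol freed from T5PNP by hydrolysis · Read-out – % inhibition relative to enzyme-containing and enzyme-free wells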
GSTO1 inh = inhibitors of recombinant GSTO1, primary screen, counter-screen for RBBP9 inhibitor project, biochemical, fluorescence polarization; Glutathione S-transferase omega-1 (Homo sapiens), P78417; activity-based probe fluorescence polarization; inhibition, % at 5.96 µM; 300,000 compounds, 1.1% hits;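 active = inhibition above the campaign mean inhibition plus 3 SD, cut at about 35% in these data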;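 note: 0% = GSTO1-1 with DMSO and 100% = wells lacking GSTO1-1 enzyme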
PAD4 FP inh = human PAD4 inhibitors, primary screen, biochemical, fluorescence polarization, 1536-well format | Protein-arginine deiminase type-4 (Homo sapiens), Q9UM07 | recombinant PAD4, RCA probe fluorescence polarization | inhibition, % at 6.36 µM | 330,000 compounds, 0.41% hits;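 active = percent inhibition above a cutoff equal to the mean of all tested compounds plus 3 SD, cut at about 15% in these data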;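 note: 0% = PAD4 with RCA probe and DMSO and 100% = probe without PAD4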
* marks the source's active call; other numbers are inactive results; nt = not tested or not shown.

SMILES | Apaf1 inhib | PRMT1 FP inh | TDP2 inh | GSTO1 inh | PAD4 FP inh
NNc1nc2ccccc2nc1C(F)(F)F | 7.5 | 18.4 | -11.8 | 2.3 | 1.2
C/C(=N\NC(=O)C(=O)Nc1cc(Cl)ccc1Cl)c1ccncc1 | 4.6 | -0.1 | -3.8 | -0.4 | -1.9
O=[N+]([O-])c1cccc(N/N=C/c2cccc(O)c2O)c1 | 14.4 | 2.9 | -14.2 | 34.8* | -1.0
Cc1cccc(CCNC(=O)Cn2nc(-c3ccccc3)ccc2=O)c1 | nt | 3.7 | 4.9 | nt | nt
CCC(CO)Oc1cc(NCc2ccc(F)cc2)c2ncn(C(C)C)c2c1 (stereo unspecified) | 43.5* | 3.9 | 10.1 | nt | -7.8
O=S(=O)(O)c1cc(O)c2ccc(Nc3ccccc3)cc2c1 | nt | 28.2* | 16.9 | nt | nt
Cc1nc2cc(C(=O)O)ccc2s1 | -13.0 | 21.4* | -3.0 | -2.1 | 1.1
CC1(C)C(C(=O)O)N2C(=O)C(NC(=O)Cc3ccccc3)C2S1=O (stereo unspecified) | -3.8 | 22.9* | 15.0 | 3.7 | -4.3
O=S(=O)(c1ccccc1)c1ccc(NCc2ccco2)cc1 | -8.2 | -3.1 | -4.3 | 6.1 | 1.9
Cc1ccc2c(c1)sc[n+]2Cc1ccccc1 | -16.1 | 64.2* | 4.6 | 0.9 | 21.9*
O=C(CCl)NC1CCCc2ccccc21 (stereo unspecified) | -4.5 | -2.0 | -11.3 | 72.3* | 7.2
O=c1[nH]c(CN2CCN(c3ccccc3)CC2)nc2scc(-c3ccccc3)c12 | 27.8 | -3.9 | 5.0 | -3.8 | -5.4
COC(=O)C=CSC(=S)C1CCCC1=N (stereo unspecified) | nt | 3.7 | -16.2 | nt | nt
Cc1ccc(C(=O)CSc2nnc(CNc3nc(-c4ccccc4)cs3)n2C)cc1 | 25.2 | 3.6 | -10.2 | 36.9* | 2.4
COc1ccc(S(=O)(=O)N2CCC(C(=O)N(C)Cc3ccc(C)o3)CC2)cc1OC | -6.5 | 23.9* | -2.6 | nt | 2.0
CCOC(=O)C1CCCN(C(=O)c2ccc(-c3ccc([N+](=O)[O-])cc3)o2)C1 (stereo unspecified) | 16.3 | 23.9* | -7.3 | 0.6 | -3.7
NS(=O)(=O)c1cc(C(=O)NC2CCSc3ccccc32)ccc1Cl (stereo unspecified) | 3.9 | 20.6 | 73.3* | -115.4 | -29.4
C#CCOCCOCCOCCNc1nc(N2CCN(C(=O)[C@H](Cc3ccc(O)cc3)n3cc([C@@H](N)C(C)CC)nn3)CC2)nc(N2CCN(C(=O)[C@H](Cc3cc4ccccc4[nH]3)n3cc([C@@H](N)Cc4ccc(O)cc4)nn3)CC2)n1 (stereo partly specified) | 55.6* | nt | nt | 8.7 | 1.4
N#CC1(C#N)COC23CCCCC2C1(C#N)C(=N)O3 (stereo unspecified) | 2.7 | 22.1* | 7.0 | 13.3 | 7.7
CCN1CCN(c2nc3c(c(=O)[nH]c(=O)n3C)n2Cc2cccc(C)c2)CC1 | nt | 0.7 | 11.7 | nt | nt
CCC(Sc1nc2ccccc2o1)C(=O)O (stereo unspecified) | -7.9 | 7.8 | -9.1 | 2.9 | -0.9
COC(=O)[C@]12CCCCC=C1N(Cc1ccc(OC)cc1)C(=O)[C@@H]2CC(=O)N1CCC(c2ccccc2)CC1 | nt | 3.0 | 2.1 | nt | nt
COc1ccc(/C=C/C(=O)c2ccc(OC)cc2OC)c(OC)c1 | -5.9 | 2.6 | -0.2 | -18.5 | -2.0
COc1ccccc1Nc1nc(Cl)c(C=O)s1 | -7.5 | 0.0 | 10.6 | 47.0* | -3.1
COCCN1CN(S(=O)(=O)c2cccc(Cl)c2)c2nc3ccccc3nc21 | 9.6 | -3.7 | -9.4 | -3.8 | -3.9
SMILES | Apaf1 inhib | PRMT1 FP inh | TDP2 inh | GSTO1 inh | PAD4 FP inh
CCN(CC)c1ccc(N=Cc2ccccc2[N+](=O)[O-])cc1 | 62.0* | 20.0 | 9.8 | 68.8* | 8.2
Cc1ccc(S(=O)(=O)Nn2c(O)c(C=C3N=c4ccccc4=N3)sc2=S)cc1 | 0.5 | 24.5* | 8.6 | 13.5 | -0.5
N#CCSc1nc2cc(C(=O)N3CCCC3)ccc2c(=O)n1Cc1ccccc1 | 11.9 | -3.1 | 6.4 | -5.3 | 1.8
CC1=NN(c2ccccc2C)C(=O)C1 | nt | 2.4 | 50.7* | nt | nt
O=C(C(=O)N1CCN(C(=O)OCc2ccccc2)CC1)c1cccnc1 | nt | -0.1 | -4.3 | nt | nt
Cc1ccc(C(=O)Nn2c(N)c(S(=O)(=O)c3ccc(C)cc3)c3nc4ccccc4nc32)cc1 | 32.1 | 2.8 | -3.2 | -8.1 | -1.8
O=[N+]([O-])c1cc(/C=N\Nc2nc(-c3ccccc3)cs2)ccc1O | 12.6 | 10.5 | 6.5 | 63.0* | -1.4
CCCN(CC(=O)Nc1ccccc1C)C(=O)C1CCN(S(=O)(=O)c2ccc(C)c(C)c2)CC1 | nt | 1.1 | -3.3 | nt | nt
CCN(CC)c1nc(C)nc2c1nnn2Cc1ccccc1 | nt | -1.8 | 6.7 | nt | nt
COc1cc(/C=N/Nc2ccc([N+](=O)[O-])cc2S(=O)(=O)N2CCOCC2)cc(OC)c1OC | -16.8 | -1.9 | -9.2 | 4.4 | -1.2
O=S(=O)(O)c1ccc(O)c2cc(Nc3ccccc3)ccc12 | nt | 43.0* | 23.6 | nt | nt
O=C1Nc2cc(Cl)ccc2Nc2cscc21 | 7.8 | 23.1* | 10.8 | 7.3 | 3.5
Cn1cccc1/C=N/NC(=O)CSc1nc2ccccc2n1C | -12.9 | 6.3 | -1.3 | 1.5 | 1.1
CCC(=O)Nc1nc(CC(=O)Nc2ccccc2OC)cs1 | 4.1 | 2.3 | -8.1 | -3.4 | -6.5
Cc1ccc(N2CCN(C(=S)c3ccc(-c4cccc([N+](=O)[O-])c4)o3)CC2)cc1 | 22.4 | 23.6* | -4.7 | 0.3 | 1.7
CCCCCC(=O)Nc1cccc(C2=NOC3(C2)C[C@@H](C(N)=O)N(C(=O)c2cc([N+](=O)[O-])cc([N+](=O)[O-])c2C)C3)c1 (stereo partly specified) | 12.2 | 2.6 | 4.6 | 4.3 | -5.9
CC(C)CC(=O)N1CCN(Cc2ccc(Br)cc2)CC1 | -3.3 | -3.3 | -1.2 | -3.6 | -0.6
CCOc1cc(/C=C2\NC(=O)NC2=O)ccc1OC(C)C(=O)O (stereo unspecified) | -1.9 | -3.0 | 9.2 | 1.3 | -0.8
CCOc1ccc(S(=O)(=O)Nc2ccc(C(=O)N(CC)CC(=O)NCc3cccs3)cc2)cc1 | nt | 2.4 | -3.1 | nt | nt
Cc1cc(C(=O)CCl)c(C)n1-c1cccc(S(=O)(=O)N2CCOCC2)c1 | -2.3 | 8.1 | -5.1 | 94.0* | 1.4
Cc1ccc(N=C2NC(=O)CS2)cc1 | -7.9 | 0.5 | -10.1 | 4.5 | 0.7
Cc1nc2ccccc2c(=O)n1/N=C/c1ccc2ccccc2c1O | 3.3 | nt | nt | 66.8* | -6.7
COc1ccc2sc(-c3ccccc3OC)c(-c3ccc(SC)cc3)c2c1 | nt | -1.4 | 6.6 | nt | nt
CC1=C(C#N)C(=O)N(C2CCS(=O)(=O)C2)C(=O)/C1=C\c1ccc(C)o1 (stereo unspecified) | 15.4 | nt | nt | 35.8* | -1.9
O=C(O)/C=C/C(=O)Nc1ccc2c(c1)C(=O)c1ccccc1C2=O | -6.3 | 14.8 | -3.8 | 37.4* | -3.7
S=C1NCCOCCOCCOCCNC(=S)N2CCOCCOCCN1CCOCCOCC2 | -10.6 | 0.1 | 6.5 | 2.6 | -6.8
O=C(/C=C/c1ccccc1[N+](=O)[O-])Nc1cccnc1 | -0.9 | -0.5 | -2.4 | -4.5 | -0.2
